Experimental findings from the RNAGym collection of RNA variant scans (doi:10.1126/science.aae0568) are described below.

Sequences and labels used below:
B1: tRNA (parent)
chain: GUUCCGUUGGCGUAAUGGUAACGCGUCUCCCUCCUAAGGAGAAGACUGCGGGUUCGAGUCCCGUACGGAACG

This sample holds only a part of the variants without activity.

The variants in the series derive from B1. The series is described as follows: yeast fitness relative to wild type (ratio to wild type); higher = fitter; tRNA-Arg(CCU), competitive growth, 37 C, YPD. The essentials:
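For this measurement, the tRNA-Arg(CCU) gene was varied by chemical synthesis at a 3% per-site mutation rate across 69 sites, and each variant was placed at the native genomic locus in Saccharomyces cerevisiae. The pooled strains went through a 24-hour competition in YPD at 37°C in six parallel replicates, with amplicons from start and end populations read by 100-nucleotide paired-end sequencing. Darwinian fitness relative to wild type followed from the change in each genotype's frequency. Genotypes needed ≥ 100 starting reads, and estimates < 0.5 were set to 0.5.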
For GUUCCGAUGGCGUAAUGGUAACGCGUCUCCCUCCUUUGGAGAAGACUGCGGGUUCGAGUCCCGUACGGAACG [U7A A36U A37U], the yeast fitness is 0.768.

For the variant GUUCCGAUGGCGUAAUGGUACCGCGUCUUCCUCCUAGGGAGAAGACUGCGGGUUCGGGUCCCGUACGGAACG [U7A A21C C29U A37G A57G], the yeast fitness is no more than 0.5.

With GUUCCGAUGGCGUAAUGGUCACGCGUCUCCCUCCUAAGGAGAAGACUGCGGGUUCGAGACCCGUCCGGAACG [U7A A20C U59A A65C], the yeast fitness stood at 0.662.

On to GUUCCGAUGGCGUAAUGGUGACGCGUCUCCCUCCUAAGGAGAAGAGUGCGGGUUCGAGUCCCGUACGGAACG [U7A A20G C46G], for which the yeast fitness came out at 0.507.

Regarding GUUCCGAUGGCGUAUUGGUAACGCGUCUCCCUCCUAAGGGGAAGACUGCGGGUUCGAGUCCCGUACGCAACG [U7A A15U A40G G68C], the yeast fitness was found to be 0.514.

Consider GUUCCGAUGGCGUAAUGGUUACGCGUCUCCCUCCUAAGGAGAAGACUGCGGAUUCGAGUCCCGUACGGAACG [U7A A20U G52A], for which the yeast fitness was no more than 0.5.

In the case of GUUCCGAUGGCGUAAUGGUAACGCGUCUCCCUCCUGAGGAGAGGACUGCGGGUUCGAGUCCAGUACGGAACG [U7A A36G A43G C62A], the yeast fitness is no more than 0.5.

Regarding GUUCCGAUGGCGUAGUGGUAACACGUACGCCUCCUAAGGAGAAGACUGCGGGUUCGAGUCACGUACGGAACG [U7A A15G G23A C27A U28C C29G C61A], the yeast fitness is no more than 0.5.

With GUUCCGAUGGCGUCAUGGUAACGCGUUUCCCUCCUAAGGAGAAGUCUGCGGGUUCGAGUCCCGUACAGAACG [U7A A14C C27U A45U G67A], the yeast fitness is no more than 0.5.

Take GUUCCGAUGGCGUAAUGGUCACGCGUCUCCCUCCUAAGGAGAAGACUGCAGGUUCGAGUCCCGUACGGAACG [U7A A20C G50A]: the yeast fitness was no more than 0.5.

Regarding GUUCCGAUGGCGUAAUGGUGACGCGUCUCCUUCCUAAGGAGAAGACUGCGGGUUCGCGUCCCGUUCGGAACG [U7A A20G C31U A57C A65U], the yeast fitness was no more than 0.5.

With GUUCCGAUGGCGUCAUGGUAACGCAUCUCGCUCCUAAGGAGAAGACUGCGGGUUCGAGUCUCGUACGGAACG [U7A A14C G25A C30G C61U], the yeast fitness is no more than 0.5.

Turning to GUUCCGAUGGCGUAAUGGUGACACGGCUCCCUCCUAAGGAGAAGACUGCGGGUUCGAGUCCCGUACAGAACG [U7A A20G G23A U26G G67A], the yeast fitness is no more than 0.5.

Consider GUUCCGAUGGCGUAAUGGUAACGCGUCUCCCUCCUGAGGUGAAGAGUGCGGGUUCGAGUCCCGUACGGAACG [U7A A36G A40U C46G], for which the yeast fitness is no more than 0.5.

Turning to GUUCCGAUGGCGUAAUGGUAUCGCGUCUCCCUCCUAAGGAGGAGACUGCGGGUUUGAGUCCCGUACGGACCG [U7A A21U A42G C55U A70C], the yeast fitness is no more than 0.5.

As for GUUCCGAUGGCGUAAUGGUCACGCGUCCCCCUCCUAAGGAGAAGACUGCGGGUUCGACUCCCGUACGGAACG [U7A A20C U28C G58C], the yeast fitness came to 0.647.

With GUUCCGAUGGCGUAAUGGUGACACGGCUCCCUCCUAAGGAGAAGACUGCUGGUUCGAGUCCCGUACGGAACG [U7A A20G G23A U26G G50U], the yeast fitness is no more than 0.5.

Consider GUUCCGAUGGCGUAAUGGUCACGCGUCUCCCUCCUAAGGAGAAGACUGCGGGUUCGAGUCCCGUACGCAACG [U7A A20C G68C], for which the yeast fitness is 0.539.

For the variant GUUCCUUCGGCGUAAUGGUAACGCGUCUCCCUCCUAAGGAGAAGACUGCGGGUUCGAGUCCCGUACGGAACG [G6U U8C], the yeast fitness came out at 0.769.

For the variant GUUCCGAUGGCGUAAUGGUACCGCGUCUCCCCCCUAAGGAGAAGACUGCGGGUUCGAGUCCCGUACGGAACG [U7A A21C U32C], the yeast fitness is no more than 0.5.

With GUUCCGAUGGCGUAAUGGUACCGCGUCUCCCUCCUAAGGAGAAGACUGCGGGUCCGAGUCGCGUACGGAACG [U7A A21C U54C C61G], the yeast fitness was no more than 0.5.

Turning to GUUCCGAUGGCGUAAUGGUGAAGCGUCUCCCUCCUAAGGGCAAGACUGCGGGUUCGAGUCCCGUACGGAACG [U7A A20G C22A A40G G41C], the yeast fitness was no more than 0.5.

For GUUCCGAUGGCGUAAUGGUAUCGCGUCUCCCUCCUAAGGAGAAGACUGCGCGUUCGAGUCCUGUACGGAACG [U7A A21U G51C C62U], the yeast fitness came to 0.816.

As for GUUCCGAUGGCGUGAUGGUAACGCGUCUCCUUCCUAAGGAGACGAUUGCGGGUUCGAGUCCCCUAUGGAACG [U7A A14G C31U A43C C46U G63C C66U], the yeast fitness was no more than 0.5.

As to GUUCCGAUGGCGUAAUGGUAACGCGUCUCCCUCCUAAGGAGAAGACUGCGGGUUCGAGUCCCGUACGGAACG [U7A], the yeast fitness was 0.826.

With GUUCCGAUGGCGUAAUGGUAACGCGUCUCCCUCCUGAGGAGAAGACUGCGGGUUCGAGUCCCGUACGGAACG [U7A A36G], the yeast fitness amounted to 0.662.

Take GUUCCGAUGGCGUAAUGGUAUCGCGUCUCCCUCCUAAGGAAAAGACUGCGGGUUCGAGUCCCGUACGGAACG [U7A A21U G41A]: the yeast fitness stood at 0.619.

Consider GUUCCGAUGGCGUAAUGGUAGCGCGUCUCGCUCCUAAGGAGAAGACUGCGGGUUCGAGUCCCGUACGGAACG [U7A A21G C30G], for which the yeast fitness is no more than 0.5.

For the variant GUUCCUUUGGCGUAAUGGUAACGCGUCUCCCCCCUAAGGAGAAGACUGCGGGUUCGAGUCCCGUACGGAACG [G6U U32C], the yeast fitness is 0.766.

Take GUUCCGAUGGCGUAAUGGUAGCGCGUCUCGCUCCUGAGGAGAAGACUGCGGGUUCGAGUCCCGUACGGAACG [U7A A21G C30G A36G]: the yeast fitness was no more than 0.5.

Consider GUUCCGAUGGCGUAAUGGUGACGCGUCUCCAUCCUAAGGAGAAGACUGCGGGUUCGAGUCCCGUACGGAACG [U7A A20G C31A], for which the yeast fitness is no more than 0.5.

For GUUCCGAUGGCGUAAUGGUACCGCGACUCACUCCUAAGGAGAAGGCUGCGGAUUCGAGUCCCGUACGGAACG [U7A A21C U26A C30A A45G G52A], the yeast fitness is 0.547.

As for GUUCCGAUGGCGUAAUGGUGACGCGUCUCCCUCCUAAGGAGAAGACUGCGGGUUCGAGUCCCGUACGGAACG [U7A A20G], the yeast fitness was 0.713.

As to GUUCCGAUGGCGUAAUGGUCACGCGUCUCCCUCCUAAGGAGAAGACUGCGGGUUCGAGUCCCGUACGGAACG [U7A A20C], the yeast fitness is 0.733.

Consider GUUCCGAUGGCGUAAUGGUGACGCGUCUCCCUCCUAAGGAGACGACUGCGGGUUCGUGUCCCGUACGGAACG [U7A A20G A43C A57U], for which the yeast fitness was no more than 0.5.

For the variant GUUCCGAUGGCGUAAUGGUGACGCGUCUCCCUCCUAAGGAGAAGACUGCGGGUUCGAGUCCCGUACGAAACG [U7A A20G G68A], the yeast fitness is no more than 0.5.

Take GUUCCGAUGGCGUAAUGGUACCGCGUCUCUCUCCUAAGGAGCAGACUCCGGGUUCGAGUCCCGUACGGAACG [U7A A21C C30U A42C G48C]: the yeast fitness was no more than 0.5.

For the variant GUUCCGAUGGCGUUAUGGUAACGCGUCUCCCUCCUAAGGAGAAGACUGCGGGUUCGAGUCCCGUACGAAACG [U7A A14U G68A], the yeast fitness is no more than 0.5.
